Numbering of substitutions follows the chain as printed. Where no end group is shown, it is not given here. Me2 = dimethyl (dimethyl-lysine)
What was measured:
PHF20 PHD finger (WT) = target: T1, PHF20 PHD finger (WT) (Homo sapiens, UniProt Q9BVI0); experiment: Tryptophan fluorescence binding of histone peptides to WT PHF20 PHD finger
T1 sequence (Q9BVI0 651-699): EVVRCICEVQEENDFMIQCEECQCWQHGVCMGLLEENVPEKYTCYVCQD
How it was run: (§1)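 The PHF20 PHD (aa 651–699, GST cleaved; mutants by site-directed mutagenesis) was in PBS pH 6.8 with 10 mM DTT at room temperature. Histone peptide was increased progressively. Excitation was at 280 nm and emission was scanned 310–405 nm (0.5-nm steps, 1-s integration, three scans averaged). Kd came from a nonlinear least-squares fit of intensity change, averaged over three separate experiments, with SD between runs.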

[1] = target: T2, E662D mutant of PHF20-PHD (Homo sapiens, UniProt Q9BVI0, E662D); experiment: Tryptophan fluorescence binding of histone peptides to E662D mutant of PHF20 PHD
T2 sequence (Q9BVI0 651-699 E662D): T1 sequence (Q9BVI0 651-699) with E12D
How it was run: as §1

[2] = tested on: E662K mutant of PHF20 PHD finger; experiment: NMR and tryptophan fluorescence binding, E662K mutant of PHF20 PHD; set-up: species or system human; settings: E662K folded, soluble, stable protein; Figures 4C and 4E
How it was run: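 GST-tagged PHF20 PHD (aa 651–699), wild-type or point mutant made by site-directed mutagenesis, was expressed in E. coli Rosetta-2(DE3)pLysS in 15NH4Cl minimal medium with 150 μM ZnCl2, then GST-cleaved. 1H,15N HSQC spectra were collected at 298K (600/500 MHz) as 12-mer histone tail peptides were added stepwise. Shift changes were normalized as √(ΔδH²+(ΔδN/5)²); Kd came from a nonlinear least-squares fit.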

GST-PHF20 PHD = experiment: Biotinylated histone peptide pull-down with GST-PHF20 PHD, western blot; type: binding, human; settings: 1 μg biotinylated peptide, 1 μg GST-PHF20 PHD, 50 mM Tris-HCl pH 7.5, 250 mM NaCl, 0.1% NP-40, overnight, streptavidin beads
[3] = target: PHF20 PHD finger (aa 651-699), wild type (human) (UniProt Q9BVI0); experiment: other fluorescence titration
[4] = target: PHF20 PHD finger E662D (human) (UniProt Q9BVI0); experiment: other fluorescence titration
PHF20 PHD finger E662D = target: T3, PHF20 PHD finger E662D (human, UniProt Q9BVI0 651-699, E662D); experiment: other fluorescence titration
T3 chain (looked up): T1 sequence (Q9BVI0 651-699) with E12D

[5] = target: T4, PHF20 PHD finger (aa 651-699), wild type (human, UniProt Q9BVI0 651-699); experiment: other fluorescence titration
T4 chain (looked up): T1 sequence (Q9BVI0 651-699)

PHF20 Tudor2 (aa 58-148) = target: T5, PHF20 Tudor2 (aa 58-148) (human, UniProt Q9BVI0 58-148); experiment: NMR titration
T5 sequence (looked up): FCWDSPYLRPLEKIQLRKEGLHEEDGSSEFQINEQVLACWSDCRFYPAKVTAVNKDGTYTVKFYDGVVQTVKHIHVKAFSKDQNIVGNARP

PHF20 PHD finger R654H = target: T6, PHF20 PHD finger R654H (human, UniProt Q9BVI0 651-699, R654H); experiment: NMR titration
T6 chain (looked up): T1 sequence (Q9BVI0 651-699) with R4H

PHF20 PHD finger F665V = target: T7, PHF20 PHD finger F665V (human, UniProt Q9BVI0 651-699, F665V); experiment: NMR titration
T7 chain (looked up): T1 sequence (Q9BVI0 651-699) with F15V

PHF20 PHD finger P689L = target: T8, PHF20 PHD finger P689L (human, UniProt Q9BVI0 651-699, P689L); experiment: NMR titration
T8 chain (looked up): T1 sequence (Q9BVI0 651-699) with P39L

[6] = target: T9, PHF20 PHD finger (residues 646-699) (human, UniProt Q9BVI0 646-699); experiment: NMR structure
T9 sequence (looked up): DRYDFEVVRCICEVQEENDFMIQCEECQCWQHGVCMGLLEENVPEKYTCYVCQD

`C[C@H](N)C(=O)N[C@@H](CCCNC(=N)N)C(=O)N[C@H](C(=O)N[C@@H](CCCCN(C)C)C(=O)N[C@@H](CCC(N)=O)C(=O)N[C@H](C(=O)N[C@@H](C)C(=O)N[C@@H](CCCNC(=N)N)C(=O)N[C@@H](CCCCN)C(=O)N[C@@H](CO)C(=O)N[C@H](C(N)=O)[C@@H](C)O)[C@@H](C)O)[C@@H](C)O` [H3K4me2] was tested, and the Kd (PHF20 PHD finger (WT)) was 3.6 µM, the Kd [1] was 3.6 µM and the “interaction with E662K mutant” value [2] was “completely abrogated interaction”. For the same molecule, the “binding in peptide pull-down” value (GST-PHF20 PHD) was “binds”.

Molecule H3K4me1 peptide (12-mer) has a fold weaker than H3K4me2 [3] of 14 fold.

H3K4me3 peptide (12-mer) gave a Kd [4] of 3.7 µM and a fold weaker than H3K4me2 [3] of 6 fold.

H3K4me0 peptide (12-mer) was tested, and the fold weaker than H3K4me2 [3] was 20 fold.

Work on ARTK(Me2)QTARKSTG (peptide, UniProt P68431 2-13, looked up) [H3K4me2 peptide (aa 1-12)] yielded a Kd (PHF20 PHD finger E662D) of 3.6 µM, a Kd [5] of 3.6 µM and a Kd (PHF20 Tudor2 (aa 58-148)) of roughly 1000 µM. For the same molecule, the “fold decrease of binding compared with WT” value (from here on “fold decrease of binding”) (PHF20 PHD finger R654H) was roughly 8 fold, the “fold decrease of binding” value (PHF20 PHD finger F665V) was roughly 9 fold and the “fold decrease of binding” value (PHF20 PHD finger P689L) was roughly 17 fold.

ARTK(Me2)QTARKST-NH2 [11-residue C-terminally amidated H3K4me2 peptide]: binds [6].

Source: PMC5125728 (Cell reports, 2016)
